From ChEMBL document CHEMBL1154645, “Aza-peptidyl Michael acceptor and epoxide inhibitors--potent and selective inhibitors of Schistosoma mansoni and Ixodes ricinus legumains (asparaginyl endopeptidases)” (J Med Chem, 2009) come the findings set out here.

Assay [1] in a line: Inhibition of Schistosoma mansoni asparaginyl endopeptidase. The conditions noted are these: read-out: IC50. The essentials: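 Recombinant S. mansoni legumain zymogen expressed in Pichia pastoris and activated before use. Assay buffer was 0.1 M citrate-phosphate with 4 mM DTT at pH 6.8, with under 1% DMSO. The substrate was Cbz-Ala-Ala-[…]-AMC at a final 10 μM, and activity was read as AMC release.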

Assay [2] concerns the target T1, Legumain-like protease (Ixodes ricinus, UniProt Q6PRC7).
T1 sequence (Q6PRC7 whole entry): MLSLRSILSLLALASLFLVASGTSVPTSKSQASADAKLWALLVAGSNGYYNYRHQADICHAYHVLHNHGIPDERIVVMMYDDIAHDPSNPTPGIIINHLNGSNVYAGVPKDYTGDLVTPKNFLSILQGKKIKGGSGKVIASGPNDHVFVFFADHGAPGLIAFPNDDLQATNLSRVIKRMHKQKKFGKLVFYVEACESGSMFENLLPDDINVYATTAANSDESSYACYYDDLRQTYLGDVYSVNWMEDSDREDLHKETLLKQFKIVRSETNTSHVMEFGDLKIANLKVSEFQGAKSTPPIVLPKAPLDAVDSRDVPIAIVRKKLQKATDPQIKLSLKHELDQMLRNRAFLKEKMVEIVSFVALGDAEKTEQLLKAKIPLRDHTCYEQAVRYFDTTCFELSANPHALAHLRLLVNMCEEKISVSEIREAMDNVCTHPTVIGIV
The assay is described as follows: Inhibition of Ixodes ricinus asparaginyl endopeptidases. The settings on record: read-out: IC50. In outline:
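Recombinant I. ricinus legumain zymogen expressed in Pichia pastoris, then activated. Substrate: Cbz-Ala-Ala-[…]-AMC at 10 μM final, with fluorogenic AMC release as the read-out.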

Regarding `CC(NC(=O)N1CCCCC1)C(=O)N[C@@H](C)C(=O)NN(CC(N)=O)C(=O)[C@H]1O[C@@H]1C(=O)N(Cc1ccccc1)Cc1ccccc1` (single isomer, unassigned), the figures for the IC50 in assay [1] and in assay [2] were 72 nM and 12 nM, respectively.

Regarding `CC(NC(=O)N1CCNCC1)C(=O)N[C@@H](C)C(=O)NN(CC(N)=O)C(=O)[C@H]1O[C@@H]1C(=O)N(Cc1ccccc1)Cc1ccccc1` (single isomer, unassigned), the IC50 came to 150 nM in assay [1] and 11 nM in assay [2].

For the compound `C[C@H](NC(=O)[C@@H](C)NC(=O)N1CCN(C(=O)OCc2ccccc2)CC1)C(=O)NN(CC(N)=O)C(=O)/C=C/C(=O)N(C)Cc1cccc2ccccc12`, the half-inhibitory concentration (IC50) stood at 70 nM in assay [1] and 0.35 nM in assay [2].

For `CCOC(=O)[C@H]1O[C@@H]1C(=O)N(CC(N)=O)NC(=O)[C@H](C)NC(=O)C(C)NC(=O)N1CCCCC1` (single isomer, unassigned), the values for the IC50 in assay [1] and in assay [2] were 220 nM and 30 nM, respectively.
